Results gathered from unrelated publications.
MAOB: Amine oxidase [flavin-containing] B (MAOB, Homo sapiens, UniProt P27338)
EDNRB: Endothelin receptor type B (EDNRB, Homo sapiens, UniProt P24530)
MMP9 Q279R: Matrix metalloproteinase-9 (MMP9, Homo sapiens, UniProt P14780, Q279R)
CTSV: Cathepsin L2 (CTSV, Homo sapiens, UniProt O60911)

For `Cc1ccc(OP(=O)(Oc2ccc(C)cc2)Oc2ccc(C)cc2)cc1`, the inhibition was 20% (Cholinesterase (Bche, Mus musculus, UniProt Q03311); enzyme activity, inhibitor; mouse; oral, 240 mg/kg).
The inhibition of `O=c1ccoc2ccc(OCCCCN3CCCCC3)cc12` is reported as 63% (MAOB; enzyme activity, inhibitor, fluorescence; 10 µM).
The inhibition of `COc1cc(Nc2ncc(F)c(Nc3ccc4c(n3)NC(=O)C(C)(C)O4)n2)cc(OC)c1OC` is reported as 48% (Phosphatidylinositol 3-kinase C2 domain-containing subunit gamma (PIK3C2G, Homo sapiens, UniProt O75747); binding, competition with immobilised ligand; 10 µM).
With `CN(CCN1CCC(OC(=O)Nc2ccccc2-c2ccccc2)CC1)C(=O)c1ccc(CN2CCC(C(N)=O)CC2)cc1` the inhibition was 11% (EDNRB; ligand displacement, radioligand; 1 µM).
The inhibition of `COc1ccc(S(=O)(=O)N(CC(=O)NO)CC(C)C)cc1` is reported as 27% (MMP9 Q279R; enzyme activity, inhibitor; 1 nM).
`c1ccc(C(NCCNC(c2ccccc2)c2ccccc2)c2ccccc2)cc1` has an inhibition of 5% (MAOB; enzyme activity, inhibitor; 10 µM).
With `C[C@@H]1CCCN1CCCCOc1ccc2occc(=O)c2c1` the inhibition was 28% (MAOB; enzyme activity, inhibitor, fluorescence; 10 µM).
`CC(C)C[C@H](NC(=O)[C@H]1O[C@@H]1C(=O)O)C(=O)NCCCCN=C(N)N` gave an inhibition of 17% (CTSV; enzyme activity, inhibitor; 5 nM).
With `COCc1c(-c2cc3cc(C)cc(OC)c3s2)c2c(N)ncnn2c1CN1CCNC(=O)C1` the inhibition was -1% (EDNRB; ligand displacement, radioligand; 10 µM).
`O=C(Nc1cccnn1)N1CCN([C@@H]2CCOc3cc(C(F)(F)F)ccc32)CC1` has an inhibition of 8% (Matrix metalloproteinase-9 (MMP9, Homo sapiens, UniProt P14780); enzyme activity, inhibitor; 20 µM).
`CCOC(=O)c1ccc(OC(=O)CCCCCNC(=N)N)cc1` has an inhibition of 3% (CTSV; enzyme activity, inhibitor; 10 µM).
The inhibition of `CC(C)N1CCC[C@H]1CNC(=O)c1cn(C2CCCC2)c(=O)c2c1c1ccccc1n2C` is reported as 3% (EDNRB; ligand displacement, radioligand; 10 µM).
For `CN1CCN(CCCOc2ccc3occc(=O)c3c2)CC1`, the inhibition was 20% (MAOB; enzyme activity, inhibitor, fluorescence; 10 µM).
For `N=C(N)c1ccc2cc(OC(=O)c3ccc(N=C(N)N)cc3)ccc2c1`, the inhibition was 11% (MMP9 Q279R; enzyme activity, inhibitor; 10 µM).
